ChEMBL document CHEMBL1949569, “Galactolipids from Bauhinia racemosa as a new class of antifilarial agents against human lymphatic filarial parasite, Brugia malayi” (Eur J Med Chem, 2012)
Converted amounts (≈) assume the structure as drawn. The source made the active and inactive calls. The calls are words filed in the database; no cut-off is given here.

Assays:
Brugia malayi [1] = test: Antifilarial activity against adult Brugia malayi assessed as inhibition of motility at 31.25 ug/ml incubated for 48 hrs followed by washout measured after 1 hr in the absence of drug by microscopic analysis; assay type: functional
Outline: (§1)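 Single fully motile female worms from jird peritoneal cavity were exposed in duplicate wells (1000 µL RPMI 1640, antibiotics, 10% FBS) to two-fold dilutions from 31.25 µg/mL, 48 h, 37 °C, CO2. Worms were moved to drug-free medium and motility was read microscopically 1 h later. Result is % motility reduction vs untreated control.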

Brugia malayi [2] = test: Antifilarial activity against microfilariae Brugia malayi assessed as inhibition of motility at 31.25 ug/ml incubated for 48 hrs followed by washout measured after 1 hr in the absence of drug by microscopic analysis; assay type: functional
Outline: (§2)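 Microfilariae came from jird peritoneal fluid passed through a 5.0 µm membrane filter. Twenty live mf per well in 200 µL medium, in duplicate, were given two-fold dilutions from 31.25 µg/mL. Incubation matched the adult worms (48 h, 37 °C, CO2). Motility was scored and reported as % reduction vs untreated control.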

Brugia malayi [3] = test: Antifilarial activity against adult Brugia malayi at 31.25 ug/ml by MTT assay relative to control; assay type: functional
Outline: (§3)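 Adult female worms were recovered from jird peritoneal cavity 120–150 days after i.p. L3 inoculation. One worm per well sat in 1000 µL RPMI 1640 with antibiotics and 10% FBS, in duplicate, 48 h at 37 °C in CO2. After motility scoring, worms went through the MTT reduction assay. Result is % inhibition of MTT reduction vs untreated control.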

Brugia malayi [4] = test: Antifilarial activity against microfilariae Brugia malayi after 48 hrs by MTT assay; assay type: functional, organism-based
Vero = test: (§4) Cytotoxicity against african green monkey Vero cells after 72 hrs by resazurin dye-based fluorimetric analysis; assay type: cell-based; conditions: chlorocebus sabaeus, vero, 72 h
Outline: (§5)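 Vero cells were seeded at 10,000 per well and left overnight at 37 °C in CO2. Samples were tested in triplicate from a 300 µg/mL top concentration in 3:1 serial dilutions, with drug-free and cell-free controls. Resazurin was added after 72 h drug exposure for 2–4 h, then read at ex 536/em 588 nm. CC50 was taken from fluorescence vs concentration.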

[5] = Selectivity ratio of CC50 for african green monkey Vero cells to IC50 for adult Brugia malayi; assay type: ADME, cell-based
Outline: (§6)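 SI = CC50 (Vero, resazurin assay) / IC50. IC50 came from % motility inhibition of adult female worms or mf over two-fold dilutions from MIC down to 0.3 µg/mL. It was derived from a concentration vs % motility-inhibition plot.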

[6] = Selectivity ratio of CC50 for african green monkey Vero cells to IC50 for microfilariae Brugia malayi; assay type: ADME, cell-based; conditions: for selectivity ratio: Vero cells, read-out: Ratio CC50/IC50; outline: as §6
Brugia malayi [7] = test: Antifilarial activity against adult Brugia malayi after 48 hrs by MTT assay; assay type: functional, organism-based; outline: as §3
[8] = as §4; assay type: cell-based; conditions: chlorocebus sabaeus, Vero cells; outline: as §5
Brugia malayi [9] = test: Antifilarial activity against adult Brugia malayi assessed as inhibition of motility at 15.6 ug/ml incubated for 48 hrs followed by washout measured after 1 hr in the absence of drug by microscopic analysis; assay type: functional; outline: as §1
Brugia malayi [10] = test: Antifilarial activity against adult Brugia malayi assessed as inhibition of motility at 7.8 ug/ml incubated for 48 hrs followed by washout measured after 1 hr in the absence of drug by microscopic analysis; assay type: functional; outline: as §1
Brugia malayi [11] = test: Antifilarial activity against adult Brugia malayi assessed as inhibition of motility at 3.9 ug/ml incubated for 48 hrs followed by washout measured after 1 hr in the absence of drug by microscopic analysis; assay type: functional; outline: as §1
Brugia malayi [12] = test: Antifilarial activity against microfilariae Brugia malayi assessed as inhibition of motility at 15.6 ug/ml incubated for 48 hrs followed by washout measured after 1 hr in the absence of drug by microscopic analysis; assay type: functional; outline: as §2
Brugia malayi [13] = test: Antifilarial activity against microfilariae Brugia malayi assessed as inhibition of motility at 7.8 ug/ml incubated for 48 hrs followed by washout measured after 1 hr in the absence of drug by microscopic analysis; assay type: functional; outline: as §2
Brugia malayi [14] = test: Antifilarial activity against microfilariae Brugia malayi assessed as inhibition of motility at 3.9 ug/ml incubated for 48 hrs followed by washout measured after 1 hr in the absence of drug by microscopic analysis; assay type: functional; outline: as §2
Brugia malayi [15] = test: Antifilarial activity against adult Brugia malayi at 15.6 ug/ml by MTT assay relative to control; assay type: functional; outline: as §3
Brugia malayi [16] = test: Antifilarial activity against adult Brugia malayi at 7.8 ug/ml by MTT assay relative to control; assay type: functional; outline: as §3
Brugia malayi [17] = test: Antifilarial activity against adult Brugia malayi at 3.9 ug/ml by MTT assay relative to control; assay type: functional; outline: as §3
Brugia malayi [18] = test: Antifilarial activity against adult Brugia malayi infected in jird assessed as worm mortality at 50 mg/kg, ip administered for 5 consecutive days measured on day 51; assay type: functional; conditions: route intraperitoneal
Outline: (§7)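 Jirds carrying intraperitoneally transplanted adult B. malayi (sub-periodic strain), 5 animals per group, dosed daily for 5 days. Killed on day 51 after a 50-day observation period. Worms recovered from the peritoneal cavity and scored microscopically for motility, death or encapsulation, giving % adulticidal activity over untreated control, mean ± SE. Live females teased in PBS pH 7.2 to score uterine-content abnormalities as sterilization.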

Brugia malayi [19] = test: Antifilarial activity against adult Brugia malayi infected in jird assessed as sterilized female worm at 50 mg/kg, ip administered for 5 consecutive days measured on day 51; assay type: functional; conditions: route intraperitoneal
Outline: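 In the i.p.-transplanted adult B. malayi jird model, 50 mg/kg was given i.p. for 5 consecutive days, 5 animals per group. Necropsy on day 51 recovered peritoneal worms. Live females were teased in PBS pH 7.2 and uterine oocytes, eggs and mf checked microscopically for abnormality or death. Result is % sterilized females.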

Brugia malayi [20] = test: Antifilarial activity against adult Brugia malayi assessed as inhibition of motility at 1.9 ug/ml incubated for 48 hrs followed by washout measured after 1 hr in the absence of drug by microscopic analysis; assay type: functional; outline: as §1
Brugia malayi [21] = test: Antifilarial activity against microfilariae Brugia malayi assessed as inhibition of motility at 1.9 ug/ml incubated for 48 hrs followed by washout measured after 1 hr in the absence of drug by microscopic analysis; assay type: functional; outline: as §2
Brugia malayi [22] = test: Antifilarial activity against adult Brugia malayi at 1.9 ug/ml by MTT assay relative to control; assay type: functional; outline: as §3
Brugia malayi [23] = test: Antifilarial activity against adult Brugia malayi infected in jird assessed as worm mortality at 100 mg/kg, sc administered for 5 consecutive days measured on day 51; assay type: functional; conditions: route subcutaneous; outline: as §7
Brugia malayi [24] = test: Antifilarial activity against adult Brugia malayi infected in jird assessed as sterilized female worm at 100 mg/kg, sc administered for 5 consecutive days measured on day 51; assay type: functional; conditions: route subcutaneous
Outline: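 Jirds carrying i.p.-transplanted adult B. malayi got 100 mg/kg s.c. daily for 5 days, 5 animals per group. They were euthanized on day 51 and worms recovered from the peritoneal cavity. Live females were teased in PBS pH 7.2 and uterine contents examined microscopically. Any abnormal or dead oocytes, eggs or mf counted as sterilized, reported as % sterile females.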

[25] = Brugia malayi, 48 h, read-out: IC50

Row | Molecule | inhibition at 31.25 µg/mL (Brugia malayi [1]) [%] | inhibition at 31.25 µg/mL (Brugia malayi [2]) [%] | inhibition at 31.25 µg/mL (Brugia malayi [3]) [%] | MIC (Brugia malayi [7]) | MIC (Brugia malayi [4]; Brugia malayi, 48 h) [µg/mL] | IC50 (Brugia malayi [4]; [25]) [µg/mL] | CC50 at 72 h [8] [µg/mL] | selectivity ratio [6] | inhibition at 15.6 µg/mL (Brugia malayi [12]) [%] | inhibition at 7.8 µg/mL (Brugia malayi [13]) [%] | inhibition at 15.6 µg/mL (Brugia malayi [15]) [%] | inhibition at 7.8 µg/mL (Brugia malayi [16]) [%] | Activity (Brugia malayi [18]) [%] | Activity (Brugia malayi [19]) [%] | other results
1 | Oc1ccc([C@H]2Oc3cc(O)cc(O)c3C[C@H]2O)cc1 [EPIAFZELECHIN (2R,3R)(-)] | 50 | 59 | 14.8 |  |  |  |  |  |  |  |  |  |  |  | 
2 | IVERMECTIN [listing 1 of 2 here] |  |  |  |  |  |  |  |  |  |  |  |  |  |  | IC50 (Brugia malayi [4]): 3.62 µg/mL; CC50 (Vero): 52.84 µg/mL; Ratio CC50/IC50 ([5]; vero): > 62.11; Ratio CC50/IC50 ([6]; vero): > 27.62
3 | CCCCCCCC/C=C\CCCCCCCC(=O)OC[C@H](CO[C@@H]1O[C@H](CO[C@H]2O[C@H](CO)[C@H](O)[C@H](O)[C@H]2O)[C@H](O)[C@H](O)[C@H]1O)OC(=O)CCCCCCCCCCCCCCC | 50 | 100 | 24.6 | inactive | 31.2 (≈ 34 µM) | 1.05 (≈ 1.14 µM) | > 100 | > 95.2 | 99 | 90 | 0 | 0 | -54.15 | 0 | inhibition (Brugia malayi [9]): inactive; inhibition (Brugia malayi [10]): inactive; inhibition (Brugia malayi [11]): inactive; inhibition at 3.9 µg/mL (Brugia malayi [14]): 80%; inhibition at 3.9 µg/mL (Brugia malayi [17]): 0%
4 | CCCCCCCCCCCCCCCCCCCCCCCCCCCCO [OCTACOSANOL] | 50 | 100 | 32.6 | inactive | 31.2 (≈ 76.1 µM) | 3.26 (≈ 7.94 µM) | > 100 | > 30.7 | 95 | 85 | 0 | 0 | -49.95 | 0 | inhibition (Brugia malayi [9]): inactive; inhibition (Brugia malayi [10]): inactive
5 | Oc1cc(O)c2c(c1)O[C@@H](c1ccc(O)c(O)c1)[C@H](O)C2 [(-)-CATECHIN] | 60 | 60 | 43.2 |  |  |  |  |  |  |  |  |  |  |  | 
6 | IVERMECTIN [listing 2 of 2 here] |  |  |  |  |  |  |  |  |  |  |  |  |  |  | MIC (Brugia malayi [4]): 125 µg/mL
7 | CC/C=C\C/C=C\C/C=C\CCCCCCCC(=O)OC[C@H](CO[C@@H]1O[C@H](CO[C@H]2O[C@H](CO)[C@H](O)[C@H](O)[C@H]2O)[C@H](O)[C@H](O)[C@H]1O)OC(=O)CCCCCCC/C=C\C/C=C\C/C=C\CC | 100 | 100 | 82.9 | 3.9 µg/mL (≈ 4.16 µM) | 15.6 (≈ 16.6 µM) | 1.61 (≈ 1.71 µM) | > 100 | > 62.2 | 100 | 99 | 75 | 61.8 | -58.3 | 0 | IC50 (Brugia malayi [7]): 1.25 µg/mL (≈ 1.33 µM); selectivity ratio ([5]; Vero cells, read-out: Ratio CC50/IC50): > 80; inhibition at 15.6 µg/mL (Brugia malayi [9]): 100%; inhibition at 7.8 µg/mL (Brugia malayi [10]): 100%; inhibition at 3.9 µg/mL (Brugia malayi [11]): 100%; inhibition at 1.9 µg/mL (Brugia malayi [20]): 90%; inhibition at 3.9 µg/mL (Brugia malayi [14]): 95%; inhibition at 1.9 µg/mL (Brugia malayi [21]): 60%; inhibition at 3.9 µg/mL (Brugia malayi [17]): 52.1%; inhibition at 1.9 µg/mL (Brugia malayi [22]): 43.6%
8 | CCN(CC)C(=O)N1CCN(C)CC1 [DIETHYLCARBAMAZINE] |  |  |  | inactive |  |  |  |  |  |  |  |  |  |  | MIC (Brugia malayi [4]): inactive; Activity (Brugia malayi [23]): -30.5%; Activity (Brugia malayi [24]): 0%
9 | O=C(O)c1ccc(O)c(O)c1 [PROTOCATECHUIC ACID] | 50 | 60 | 20.6 |  |  |  |  |  |  |  |  |  |  |  | 
10 | Oc1cc(O)c2c(c1)O[C@H](c1ccc(O)c(O)c1)[C@H](O)C2 [(-)-EPICATECHIN] | 50 | 50 | 34.8 |  |  |  |  |  |  |  |  |  |  |  | 
11 | CC/C=C\C/C=C\C/C=C\CCCCCCCC(=O)OC[C@H](CO[C@@H]1O[C@H](CO[C@H]2O[C@H](CO)[C@H](O)[C@H](O)[C@H]2O)[C@H](O)[C@H](O)[C@H]1O)OC(=O)CCCCCCCCCCCCCCC | 50 | 100 | 30 | inactive | 31.2 (≈ 34.1 µM) | 2.7 (≈ 2.95 µM) | > 100 | > 37 | 95 | 90 | 0 | 0 | -45.8 | 0 | inhibition (Brugia malayi [9]): inactive; inhibition (Brugia malayi [10]): inactive; inhibition (Brugia malayi [11]): inactive; inhibition at 3.9 µg/mL (Brugia malayi [14]): 70%; inhibition at 3.9 µg/mL (Brugia malayi [17]): 0%
